Assay results taken from ChEMBL document CHEMBL1122117, “Pyridazinones. 1. Synthesis and antisecretory and antiulcer activities of thio amide derivatives” (1982).

Experiments:
Rattus norvegicus [1] = assay: Antiulcer activity as dose required to inhibit 50% gastric juice secretions in male Wistar rats after intraduodenally administration.; assay type: functional; conditions: intraduodenal
Rattus norvegicus [2] = assay: Effective dose required for gastric antisecretory activity in the pylorus-ligated rat after intraduodenal administration.; assay type: functional; conditions: Stomach
Outline: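 Pylorus ligated under ether in fasted rats, six per group. Test agents were given intraduodenally at several dose levels in 1% carboxymethylcellulose, with a vehicle control group. After 7 h the gastric juice volume was measured and titrated with 0.1 N NaOH to pH 3.0 for free acid, as hourly output per rat. ED50 was calculated.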

Rattus norvegicus [3] = assay: Inhibition of gastric antisecretory activity in the pylorus-ligated rat at a dose of 100 mg/kg administered intraduodenally; assay type: functional; conditions: Stomach, route intraduodenal
Outline: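 Shay pylorus-ligated rats, fasted, six per group, ligated under ether. A single intraduodenal dose of 100 mg/kg was given in 1% carboxymethylcellulose, against a vehicle control. The stomach was removed 7 h later, juice volume measured, and free acid titrated with 0.1 N NaOH to pH 3.0 as hourly output. Results are given as percent inhibition versus control.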

Rattus norvegicus [4] = assay: Antiulcer activity in male Donry rat for 50% inhibition of aspirin induced gastric lesions after intraduodenal administration.; assay type: functional; conditions: Stomach
Outline: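 Aspirin ulcer model. Male Donryu rats of 200–220 g were food-deprived 24 h, ten per group, pylorus-ligated, then dosed intraduodenally. Ten min later they received oral aspirin 100 mg/kg in 1% carboxymethylcellulose. At 7 h the summed lengths of glandular lesions gave the ulcer index (mm). ED50 by Litchfield–Wilcoxon.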

Rattus norvegicus [5] = assay: Antiulcer activity in male Wistar rats for 50% inhibition of stress induced gastric lesions after peroral administration.; assay type: functional; conditions: Stomach, po
Outline: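 Stress ulcer model. Male Wistar rats of 200–220 g, ten per group, were dosed orally, then immobilized in a stress cage and immersed in a water bath. The stomach was removed 7 h later and summed lesion lengths gave the ulcer index (mm). ED50 by Litchfield–Wilcoxon.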

Rattus norvegicus [6] = species: Rattus norvegicus; assay: animal or person; conditions: Stomach, intraduodenal

| SMILES | ED50 (Rattus norvegicus [1]) | ED50 (Rattus norvegicus [2]) | inhibition in vivo at 100 mg/kg (Rattus norvegicus [3]) | ED50 (Rattus norvegicus [4]) | ED50 (Rattus norvegicus [5]) | ED50 (Rattus norvegicus [6]) |
| --- | --- | --- | --- | --- | --- | --- |
| Cc1cc(-c2ccccc2)nn(CCC(=N)S)c1=O | 32 mg/kg | 66.7 mg/kg | 60.2% | 73.1 mg/kg | > 50 mg/kg |  |
| Cc1cc(=O)n(CCC(=N)S)nc1-c1ccccc1 |  | > 100 mg/kg | 32% |  |  |  |
| Cc1ccc(=O)n(CCCCC(=N)S)n1 |  | > 100 mg/kg | 29.5% |  |  |  |
| Cc1ccc(-c2ccc(=O)n(CCC(=N)S)n2)cc1 |  |  | 18.2% |  |  |  |
| CC(Cn1nc(-c2ccccc2)ccc1=O)C(=N)S (centres undefined) | 18.2 mg/kg | 28.1 mg/kg | 86.4% | 35 mg/kg | 36.1 mg/kg |  |
| N=C(S)CCCCCN1N=C(c2ccccc2)CCC1=O |  | 100 mg/kg | 48.5% |  |  |  |
| NC(=O)CCn1nc(-c2ccccc2)ccc1=O |  |  | -2.8% |  |  |  |
| CC/N=C(\S)CCn1nc(-c2ccccc2)ccc1=O |  | 100 mg/kg | 50.3% |  |  |  |
| N=C(S)CCCCCCN1N=C(c2ccccc2)CCC1=O | 24.8 mg/kg | 58.8 mg/kg | 68.3% | 72.3 mg/kg | 23 mg/kg |  |
| Cc1ccc(=O)n(C(C)CC(=N)S)n1 (centres undefined) |  | > 100 mg/kg | 32.5% |  |  |  |
| CC(CN1N=C(c2ccccc2)CCC1=O)C(=N)S (centres undefined) |  |  | 28.2% |  |  |  |
| N=C(S)CCN1N=C(c2ccccc2)CCC1=O |  | > 100 mg/kg | 38.2% |  |  |  |
| N=C(S)CCN1N=C(c2cccs2)CCC1=O |  | 77.3 mg/kg | 58.5% |  |  |  |
| CC1=NN(CC(C)C(=N)S)C(=O)CC1 (centres undefined) |  |  | 15.6% |  |  |  |
| N=C(S)CCn1nc(-c2ccccc2)ccc1=S |  | 73.4 mg/kg | 62.3% |  |  |  |
| N=C(S)CCCCN1N=C(c2ccccc2)CCC1=O |  | 100 mg/kg | 50.2% |  |  |  |
| N=C(S)CCn1nc(-c2ccccc2)c2ccccc2c1=O |  | 66.5 mg/kg | 73.3% |  |  |  |
| N=C(S)CCn1ncccc1=O |  | > 100 mg/kg | 28.8% |  |  |  |
| CC(CC(=N)S)n1ncccc1=O (centres undefined) |  | > 100 mg/kg | 38.8% |  |  |  |
| N=C(S)CCCCCn1nc(-c2ccccc2)ccc1=O | 9.2 mg/kg | 23.3 mg/kg | 91.4% | 18.2 mg/kg | 10.2 mg/kg |  |
| N=C(S)CCn1nc2c(cc1=O)CCc1ccccc1-2 |  |  | 1.6% |  |  |  |
| N=C(S)CCn1nc(-c2ccccc2)ccc1=O | 23.2 mg/kg | 87.3 mg/kg | 53.7% | 53.5 mg/kg | 34.5 mg/kg |  |

| SMILES | ED50 (Rattus norvegicus [1]) | ED50 (Rattus norvegicus [2]) | inhibition in vivo at 100 mg/kg (Rattus norvegicus [3]) | ED50 (Rattus norvegicus [4]) | ED50 (Rattus norvegicus [5]) | ED50 (Rattus norvegicus [6]) |
| --- | --- | --- | --- | --- | --- | --- |
| O=C(O)CCn1nc(-c2ccccc2)ccc1=O |  |  | 26.1% |  |  |  |
| Cc1ccc(=O)n(CCC#N)n1 |  |  | -0.2% |  |  |  |
| COc1ccc2cc(-c3ccc(=O)n(CCC(=N)S)n3)ccc2c1 |  | 100 mg/kg | 48.9% |  |  |  |
| CN(C)C(=S)CCCCCn1nc(-c2ccccc2)ccc1=O |  | 100 mg/kg | 58.2% |  |  |  |
| N=C(S)CCn1[nH]c(=O)ccc1=O |  |  | -13.4% |  |  |  |
| C/N=C(\S)C(C)Cn1ncccc1=O (centres undefined) | 40 mg/kg | 100 mg/kg | 50.2% | 68.5 mg/kg | > 50 mg/kg |  |
| CC1=NN(C(C)CC(=N)S)C(=O)CC1 (centres undefined) |  |  | 17.4% |  |  |  |
| N=C(S)CCn1ncccc1=S |  | 100 mg/kg | 50% |  |  |  |
| N=C(S)CCCN1N=C(c2ccccc2)CCC1=O |  | 100 mg/kg | 50.3% |  |  |  |
| Cc1ccc(=O)n(CC(=N)S)n1 |  | > 100 mg/kg | 31.5% |  |  |  |
| N=C(S)CCCn1nc(-c2ccccc2)ccc1=O | 15.5 mg/kg | 31.9 mg/kg | 75.6% | 38 mg/kg | 10.5 mg/kg |  |
| Cc1ccc(=S)n(CCC(=N)S)n1 |  | 100 mg/kg | 48.5% |  |  |  |
| N=C(S)Cn1nc(-c2ccccc2)ccc1=O |  |  | 5.5% |  |  |  |
| N=C(S)CCn1nc(-c2ccc(Cl)c(Cl)c2)ccc1=O |  | 78.1 mg/kg | 55.8% |  |  |  |
| N=C(S)CCn1nc(-c2ccc(Cl)cc2)ccc1=O |  | > 100 mg/kg | 42.5% |  |  |  |
| CNC(=O)CCn1nc(-c2ccccc2)ccc1=O |  |  | 3.5% |  |  |  |
| CC(CC(=N)S)N1N=C(c2ccccc2)CCC1=O (centres undefined) |  |  | 9.2% |  |  |  |
| CC(Cn1ncccc1=S)C(=N)S (centres undefined) |  |  | -1% |  |  |  |
| C/N=C(\S)CC(C)n1ncccc1=O (centres undefined) |  | > 100 mg/kg | 42.7% |  |  |  |
| N=C(S)CCCCCCn1nc(-c2ccccc2)ccc1=O |  | > 100 mg/kg | 33.9% |  |  |  |
| C/N=C(/S)CCCCCn1nc(-c2ccccc2)ccc1=O | 15 mg/kg | 25.2 mg/kg | 92.3% | 45.5 mg/kg | 18.3 mg/kg |  |
| Cc1ccc(=O)n(CCCC(=N)S)n1 |  | > 100 mg/kg | 36.3% |  |  |  |

| SMILES | ED50 (Rattus norvegicus [1]) | ED50 (Rattus norvegicus [2]) | inhibition in vivo at 100 mg/kg (Rattus norvegicus [3]) | ED50 (Rattus norvegicus [4]) | ED50 (Rattus norvegicus [5]) | ED50 (Rattus norvegicus [6]) |
| --- | --- | --- | --- | --- | --- | --- |
| N#CCCn1nc(-c2ccccc2)ccc1=O |  |  | 10.1% |  |  |  |
| Cc1ccc(=O)n(CCCCCCC(=N)S)n1 |  | > 100 mg/kg | 29.5% |  |  |  |
| CC1=NN(CCC(=N)S)C(=O)CC1 |  | > 100 mg/kg | 34.8% |  |  |  |
| N=C(S)CCN1N=C(c2ccc(Cl)c(Cl)c2)CCC1=O |  | > 100 mg/kg | 47.2% |  |  |  |
| O=c1ccc(-c2ccccc2)nn1CCC(=S)N1CCCC1 |  | > 100 mg/kg | 38.2% |  |  |  |
| CC(Cn1ncccc1=O)C(=N)S (centres undefined) |  | > 100 mg/kg | 40.3% |  |  |  |
| N=C(S)CCN1N=C(c2ccc(Cl)cc2)CCC1=O |  | > 100 mg/kg | 43.1% |  |  |  |
| Cc1ccc(=O)n(CCC(N)=O)n1 |  |  | -2.9% |  |  |  |
| Cc1ccc(=O)n(CCC(=N)S)n1 | 51.3 mg/kg | 43.2 mg/kg | 73.9% | > 100 mg/kg | > 50 mg/kg |  |
| N=C(S)CCCCn1nc(-c2ccccc2)ccc1=O |  | > 100 mg/kg | 33.8% |  |  |  |
| Cc1ccc(=O)n(CCCCCC(=N)S)n1 |  | > 100 mg/kg | 36.6% |  |  |  |
| C/N=C(\S)CCn1ncccc1=O |  | > 100 mg/kg | 30.7% |  |  |  |
| CCOC(=O)CCn1nc(-c2ccccc2)ccc1=O |  |  | 6.3% |  |  |  |
| COc1ccc(-c2ccc(=O)n(CCC(=N)S)n2)cc1 |  | > 100 mg/kg | 20.7% |  |  |  |
| N=C(S)CCn1ncc2ccccc2c1=O |  | 90.1 mg/kg | 58.3% |  |  |  |
| CC(CC(=N)S)n1nc(-c2ccccc2)ccc1=O (centres undefined) |  |  | 15.5% |  |  |  |
| Cc1ccc(=O)n(CC(C)C(=N)S)n1 (centres undefined) |  | > 100 mg/kg | 30.2% |  |  |  |
| CN(C)C(=S)CCn1nc(-c2ccccc2)ccc1=O |  |  | 46% |  |  |  |
| N=C(S)CCn1nc(-c2cccs2)ccc1=O |  | 100 mg/kg | 50.2% |  |  |  |
| O=c1cccnn1CCC(=S)N1CCCC1 |  | > 100 mg/kg | 29.7% |  |  |  |
| C/N=C(\S)CCn1nc(-c2ccccc2)ccc1=O | 50.1 mg/kg | 58.5 mg/kg | 68.2% | 66.3 mg/kg | 28.3 mg/kg |  |
| CN/C(=N\CCSCc1nc[nH]c1C)NC#N [CIMETIDINE] |  |  |  |  | 43.2 mg/kg | > 100 mg/kg |
